Data published in ChEMBL document CHEMBL1781959, “Synthesis and in vitro antitumor activity of substituted quinazoline and quinoxaline derivatives: search for anticancer agent” (Eur J Med Chem, 2011).

What was measured:
Format in all cases: functional
SF-268 = test: Anticancer activity against human SF268 cells assessed as cell growth promotion at 10^-5 M after 48 hrs by SRB assay relative to control
SF-295 = test: Anticancer activity against human SF295 cells assessed as cell growth promotion at 10^-5 M after 48 hrs by SRB assay relative to control
SF-539 = test: Anticancer activity against human SF539 cells assessed as cell growth promotion at 10^-5 M after 48 hrs by SRB assay relative to control
SNB-19 = test: Anticancer activity against human SNB19 cells assessed as cell growth promotion at 10^-5 M after 48 hrs by SRB assay relative to control
LOX IMVI = test: Anticancer activity against human LOXIMVI cells assessed as cell growth promotion at 10^-5 M after 48 hrs by SRB assay relative to control
Malme-3M = test: Anticancer activity against human MALME-3M cells assessed as cell growth promotion at 10^-5 M after 48 hrs by SRB assay relative to control
CCRF-CEM = test: Anticancer activity against human CCRF-CEM cells assessed as cell growth promotion at 10^-5 M after 48 hrs by SRB assay relative to control
M14 = test: Anticancer activity against human M14 cells assessed as cell growth promotion at 10^-5 M after 48 hrs by SRB assay relative to control
MDA-MB-435 = test: Anticancer activity against human MDA-MB-435 cells assessed as cell growth promotion at 10^-5 M after 48 hrs by SRB assay relative to control
SK-MEL-28 = test: Anticancer activity against human SK-MEL-28 cells assessed as cell growth promotion at 10^-5 M after 48 hrs by SRB assay relative to control
SK-MEL-5 = test: Anticancer activity against human SK-MEL-5 cells assessed as cell growth promotion at 10^-5 M after 48 hrs by SRB assay relative to control
IGROV-1 = test: Anticancer activity against human IGROV1 cells assessed as cell growth promotion at 10^-5 M after 48 hrs by SRB assay relative to control
OVCAR-3 = test: Anticancer activity against human OVCAR3 cells assessed as cell growth promotion at 10^-5 M after 48 hrs by SRB assay relative to control
OVCAR-5 = test: Anticancer activity against human OVCAR5 cells assessed as cell growth promotion at 10^-5 M after 48 hrs by SRB assay relative to control
SK-OV-3 = test: Anticancer activity against human SKOV3 cells assessed as cell growth promotion at 10^-5 M after 48 hrs by SRB assay relative to control
A498 = test: Anticancer activity against human A498 cells assessed as cell growth promotion at 10^-5 M after 48 hrs by SRB assay relative to control
ACHN = test: Anticancer activity against human ACHN cells assessed as cell growth promotion at 10^-5 M after 48 hrs by SRB assay relative to control
CAKI-1 = test: Anticancer activity against human Caki1 cells assessed as cell growth promotion at 10^-5 M after 48 hrs by SRB assay relative to control
RXF 393 = test: Anticancer activity against human RXF393 cells assessed as cell growth promotion at 10^-5 M after 48 hrs by SRB assay relative to control
SN12C = test: Anticancer activity against human SN12C cells assessed as cell growth promotion at 10^-5 M after 48 hrs by SRB assay relative to control
TK-10 = test: Anticancer activity against human TK10 cells assessed as cell growth promotion at 10^-5 M after 48 hrs by SRB assay relative to control
UO-31 = test: Anticancer activity against human UO31 cells assessed as cell growth promotion at 10^-5 M after 48 hrs by SRB assay relative to control
DU-145 = test: Anticancer activity against human DU145 cells assessed as cell growth promotion at 10^-5 M after 48 hrs by SRB assay relative to control
MCF7 = test: Anticancer activity against human MCF7 cells assessed as cell growth promotion at 10^-5 M after 48 hrs by SRB assay relative to control
HL-60(TB) = test: Anticancer activity against human HL-60(TB) cells assessed as cell growth promotion at 10^-5 M after 48 hrs by SRB assay relative to control
Outline: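 NCI-60 single-dose screen: compound at 10^-5 M, 48 h at 37 °C, 5% CO2; cells grown in RPMI 1640 with 5% FBS and 2 mM L-glutamine, pre-incubated 24 h before dosing. Adherent cells fixed with cold TCA; endpoint is sulforhodamine B protein staining. Percent growth of treated cells is reported relative to untreated control.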

K562 = test: Anticancer activity against human K562 cells assessed as cell growth promotion at 10^-5 M after 48 hrs by SRB assay relative to control
MOLT-4 = test: Anticancer activity against human MOLT4 cells assessed as cell growth promotion at 10^-5 M after 48 hrs by SRB assay relative to control
MDA-MB-231 = test: Anticancer activity against human MDA-MB-231 cells assessed as cell growth promotion at 10^-5 M after 48 hrs by SRB assay relative to control
[1] = Anticancer activity against human Hs 578T cells assessed as cell growth promotion at 10^-5 M after 48 hrs by SRB assay relative to control
T47D = test: Anticancer activity against human T47D cells assessed as cell growth promotion at 10^-5 M after 48 hrs by SRB assay relative to control
MDA-MB-468 = test: Anticancer activity against human MDA-MB-468 cells assessed as cell growth promotion at 10^-5 M after 48 hrs by SRB assay relative to control
EKVX = test: Anticancer activity against human EKVX cells assessed as cell growth promotion at 10^-5 M after 48 hrs by SRB assay relative to control
NCI-H23 = test: Anticancer activity against human NCI-H23 cells assessed as cell growth promotion at 10^-5 M after 48 hrs by SRB assay relative to control
NCI-H460 = test: Anticancer activity against human NCI-H460 cells assessed as cell growth promotion at 10^-5 M after 48 hrs by SRB assay relative to control
HCC 2998 = test: Anticancer activity against human HCC2998 cells assessed as cell growth promotion at 10^-5 M after 48 hrs by SRB assay relative to control
HCT-116 = test: Anticancer activity against human HCT116 cells assessed as cell growth promotion at 10^-5 M after 48 hrs by SRB assay relative to control
HT-29 = test: Anticancer activity against human HT-29 cells assessed as cell growth promotion at 10^-5 M after 48 hrs by SRB assay relative to control
KM12 = test: Anticancer activity against human KM12 cells assessed as cell growth promotion at 10^-5 M after 48 hrs by SRB assay relative to control

O=C(Nc1ccccc1C(=O)Nc1ccc(/C=C/c2ccc(O)cc2)cc1)c1ccccc1
Activity (SF-268): 69.03% | Activity (SF-295): 97.53% | Activity (SF-539): 81.74% | Activity (SNB-19): 86.41% | Activity (LOX IMVI): 69.03% | Activity (Malme-3M): 97.53% | Activity (CCRF-CEM): 40.37% | Activity (M14): 81.74% | Activity (MDA-MB-435): 86.41% | Activity (SK-MEL-28): 103% | Activity (SK-MEL-5): 76.71% | Activity (IGROV-1): 85.6% | Activity (OVCAR-3): 89.47% | Activity (OVCAR-5): 96.06% | Activity (SK-OV-3): 92.69% | Activity (A498): 85.08% | Activity (ACHN): 58.96% | Activity (CAKI-1): 70.25% | Activity (RXF 393): 97.37% | Activity (SN12C): 80.93% | Activity (TK-10): 100% | Activity (UO-31): 39.29% | Activity (DU-145): 100% | Activity (MCF7): 77.81% | Activity (HL-60(TB)): 50.34% | Activity (K562): 40.21% | Activity (MOLT-4): 44.21% | Activity (MDA-MB-231): 76.35% | Activity [1]: 104% | Activity (T47D): 66.17% | Activity (MDA-MB-468): 77.87% | Activity (EKVX): 85.24% | Activity (NCI-H23): 91.38% | Activity (NCI-H460): 92.1% | Activity (HCC 2998): 94.19% | Activity (HCT-116): 70.71% | Activity (HT-29): 97.64% | Activity (KM12): 67.28%
